Measurements published in PMC8182972 (Journal of medicinal chemistry, 2011).
Values after ≈ are worked out from the molar mass of the structure shown. Values joined by “and” are separate entries in the source; they are usually repeats but may differ in a detail not shown here. Equal entries are not always repeated. “Also recorded” adds a separate entry of the source. Each block holds one compound with its values, some of them ahead of it.

Tests used:
[1] = system: PC12 cells expressing mutant G93A SOD1; type: cell-based; conditions: for EC50: PC12 cells expressing mutant G93A SOD1, MG132 100 nM, Calcein-AM viability
[2] = system: primary cortical neurons; assay: Primary cortical neuron cell protection assay; type: cell-based, rat; conditions: MG132 100 nM; active = viability restored ≥ 5 SD from MG132 controls
[3] = system: Caco-2 monolayer cells; assay: Caco-2 permeability; type: in vitro ADME; conditions: for Ratio (B→A / A→B): Caco-2 efflux ratio
[4] = In vitro microsomal stability, mouse; type: in vitro ADME; conditions: 5 μM, 37 °C; for CL’int: 1 h, with NADPH; for CL’int NADPH-free: absence of NADPH
[5] = In vitro microsomal stability, human; type: in vitro ADME; conditions: 37 °C; for CLint scaled at 1 h, 5 µM: human, microsomes
[6] = Aqueous solubility; type: physicochemical; conditions: for Maximum Solubility: 1% DMSO in PBS
[7] = Mouse in vivo steady-state level and blood-brain barrier penetration; set-up: species or system mice
Method in brief: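 B6SJL mice received a 300 mg/kg bolus i.p. injection of test compound. Blood and brain were collected at 0, 1, 3, 6, 12 and 24 h, flash-frozen in liquid nitrogen and stored at -80 °C. Samples were quantified by mass spectrometry with ESI ionization in MRM mode.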

[8] = In vivo rat PK profiling; set-up: species or system Sprague-Dawley rats; conditions: SD rats
Method in brief: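 Sprague-Dawley rats received a single 1 mg/kg bolus of test compound, i.v. or orally. Plasma profiling gave AUC last, AUC/dose, T1/2, clearance, Vss, Cmax, Tmax and oral bioavailability (%F). Work was done by a contract partner.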

[9] = system: HEK293; assay: Screen in other cell types: HEK293; type: cell-based
[10] = target: CYP2C19 (Homo sapiens, UniProt P33261); assay: CYP inhibition in human liver microsomes; type: biochemical
Method in brief: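 Reversible CYP inhibition was measured in human liver microsomes across CYP1A2, 2C9, 2C19, 2D6 and 3A4. Each isozyme used a single probe substrate, except CYP3A4, which used both testosterone and midazolam. IC50 values were derived from this. Work was done by a contract partner.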

[11] = system: SHSY-5Y; assay: Screen in other cell types: SHSY-5Y; type: cell-based
[12] = system: 68 in vitro enzyme and receptor assays; assay: LeadProfilingScreen; type: binding; conditions: 10 μM, in duplicate
Method in brief: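 Test compound was screened at 10 μM in duplicate against a commercial panel of 68 enzyme and receptor assays. The panel covers common adverse CNS, cardiovascular, pulmonary and […] liabilities.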

[13] = system: HeLa; assay: Screen in other cell types: HeLa; type: cell-based
[14] = system: ALS patients; conditions: cited from earlier work
[15] = Metabolite profiling of 1; type: in vitro ADME; conditions: rat liver microsomes, 5 μM, in the presence of NADPH, LC/MS/MS
Method in brief: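 Test compound and its [15N2]-labelled analog (5 μM) were incubated in duplicate with or without rat liver microsomes, in the presence and absence of NADPH. Aliquots were taken at 0, 10, 20, 40 and 60 min. Protein was precipitated with acetonitrile containing internal standard, and supernatants were analysed by LC/MS/MS for new peaks absent from no-microsome, no-compound and no-NADPH controls.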

[16] = B6SJL, mouse, plasma, ip, 300 mg/kg

Chain of CYP2C19 (P33261 whole entry): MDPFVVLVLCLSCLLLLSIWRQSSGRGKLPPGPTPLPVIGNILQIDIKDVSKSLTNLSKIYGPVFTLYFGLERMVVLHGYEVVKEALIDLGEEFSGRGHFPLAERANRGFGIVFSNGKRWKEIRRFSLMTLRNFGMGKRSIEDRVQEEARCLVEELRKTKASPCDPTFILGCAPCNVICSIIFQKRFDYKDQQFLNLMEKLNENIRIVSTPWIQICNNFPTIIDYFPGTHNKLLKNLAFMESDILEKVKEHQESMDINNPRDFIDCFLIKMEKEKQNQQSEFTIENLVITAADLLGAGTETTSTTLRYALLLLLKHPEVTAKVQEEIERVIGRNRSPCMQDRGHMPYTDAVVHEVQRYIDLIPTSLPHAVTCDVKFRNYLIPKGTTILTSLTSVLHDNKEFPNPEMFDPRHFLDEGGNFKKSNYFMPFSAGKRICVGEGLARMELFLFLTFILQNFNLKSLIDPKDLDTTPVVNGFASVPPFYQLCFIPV

Compound: 5-(4-Chlorophenylsulfonyl)-1H-pyrazol-3(2H)-one [Compound 6]
EC50 [1]: 4.7 µM

Compound: 5-(3,5-Dichlorophenylsulfonyl)-1H-pyrazol-3(2H)-one [Compound 7]
activity in primary cortical neuron cell protection assay [2]: active
Papp (A→B) ([3]; Caco-2): 27.0 10^−6 cm/s
Papp (B→A) ([3]; Caco-2): 4.4 10^−6 cm/s
Ratio (B→A / A→B) [3]: 0.2
CL’int [4]: 15.3 mL/min/kg
CL’int ([5]; 5 μM, 1 h, with NADPH): 4.5 mL/min/kg
CL’int NADPH-free ([5]; 5 μM, absence of NADPH): 1.3 mL/min/kg
Maximum Solubility ([6]; 45 min): ≥500 µM
Maximum Solubility ([6]; 16 h): ≥500 µM
EC50 [1]: 1.41 µM

Ratio (B→A / A→B) [3]: 0.2–0.6
CL’int [4]: 64 mL/min/kg
CL’int NADPH-free [4]: 21 mL/min/kg
concentration at 0 h [7, 16]: 0 ng/mL
concentration at 3 h [7, 16]: 88800 ng/mL and 88.8 µM
concentration at 6 h [7, 16]: 90000 ng/mL and 90 µM
concentration at 12 h [7, 16]: 64400 ng/mL and 64.4 µM
concentration at 24 h [7, 16]: 1700 ng/mL and 1.7 µM
time of plasma peak ([7]; mice, i.p.): 3 to 6 h
AUC/Dose ([8]; 1 mg/kg i.v. single bolus): 184 ng × h/mL/dose
AUC/Dose ([8]; 1 mg/kg p.o. single bolus): 50 ng × h/mL/dose
IC50 [10]: > 50 µM
CLint scaled at 1 h, 5 µM ([5]; CL’int NADPH-free, absence of NADPH): 13 mL/min/kg
solubility at 45 min ([6]; PBS with 1% DMSO): 250 µM (≈ 64.8 µg/mL)
solubility at 16 h ([6]; PBS with 1% DMSO): 250 µM (≈ 64.8 µg/mL)
Compound: O=c1cc(COc2cc(Cl)cc(Cl)c2)[nH][nH]1 [Compound 13, 5-((3,5-Dichlorophenoxy)methyl)-1H-pyrazol-3(2H)-one]
activity in primary cortical neuron cell protection assay [2]: active
activity in HEK293 cells [9]: active
activity in SHSY-5Y cells [11]: active
activity in the 68 assays of LeadProfilingScreen [12]: No significant activity; also recorded: no significant binding
activity in HeLa cells [13]: active

Compound: O=c1cc(CSc2c(Cl)cccc2Cl)[nH][nH]1 [Compound 2]
activity in primary cortical neuron cell protection assay [2]: active

Compound: 5-(4-Chloro-2,5-dimethylphenylsulfinyl)-1H-pyrazol-3(2H)-one [Compound 5]
EC50 [1]: 2.88 µM

Compound: 5-(4-Chloro-2,5-dimethylphenylsulfonyl)-1H-pyrazol-3(2H)-one [Compound 8]
EC50 [1]: 1.47 µM

Compound: Nc1nc2ccc(OC(F)(F)F)cc2s1 [riluzole]
extension of patient lives [14]: 2–3 months

CL’int [4]: 24.5 mL/min/kg
CL’int NADPH-free [4]: 6.1 mL/min/kg
CLint scaled at 1 h, 5 µM ([5]; CL’int, 1 h, with NADPH): 15.3 mL/min/kg
Compound: O=c1cc(COc2ccc(Cl)cc2)[nH][nH]1 [Compound 9, 5-((4-Chlorophenoxy)methyl)-1H-pyrazol-3(2H)-one]

microsomal metabolite identified [15]: sulfoxide
Compound: O=c1cc(CSc2ccc(Cl)cc2)[nH][nH]1 [Compound 1]

Compound: 5-(4-Chlorophenylsulfinyl)-1H-pyrazol-3(2H)-one [Compound 4]
maximum viability in the cytotoxicity protection assay [1]: ~ 35%
EC50 [1]: > 32 µM
